Data set [1] can be described thus: Cytotoxicity against human PC-3 cells assessed as inhibition of cell growth incubated for 72 hrs by CellTiter 96 aqueous assay. The data set is classed as toxicity, cell-based. A digest of the protocol:
(§1)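 PC-3 or MDA-MB-231 cells were treated the day after seeding with serial dilutions, from 2000 nM for conjugates and 100 nM for MMAE, for 72 h. Then the assay was stopped, or run 72 h more after a medium change (single) or re-treatment (double). Controls got 0.05 % DMSO. Read-out was MTS absorbance at 490 nm after 90 min. IC50 by non-linear regression; ≥2 experiments, triplicates.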

A short description of data set [2]: Cytotoxicity against human cells MDA-MB-231 assessed as inhibition of cell growth incubated for 72 hrs by CellTiter 96 aqueous assay. The data set is classed as toxicity, cell-based. The following applies: MDA-MB-231 cells. Put shortly: as §1
Data set [3] is described as follows: Cytotoxicity against human PC-3 cells assessed as inhibition of cell growth incubated with compound for 72 hrs followed by further incubated for 72 hrs (single treatment) by CellTiter 96 aqueous assay. It counts as toxicity, cell-based. A digest of the protocol:
as §1

The nature of data set [4]: Cytotoxicity against human PC-3 cells assessed as inhibition of cell growth incubated for 72 hrs and followed by treated with compound continued incubation for further 72 hrs (double treatment) after retreatment of compound by CellTiter 96 aqueous assay. It counts as toxicity, cell-based. Put shortly:
as §1

Data set [5] can be described thus: Cytotoxicity against human MDA-MB-231 cells assessed as inhibition of cell growth incubated with compound for 72 hrs followed by further incubated for 72 hrs (single treatment) by CellTiter 96 aqueous assay. It counts as toxicity, cell-based. A digest of the protocol: as §1
The nature of data set [6]: Cytotoxicity against human MDA-MB-231 cells assessed as inhibition of cell growth incubated for 72 hrs and followed by treated with compound continued incubation for further 72 hrs (double treatment) after retreatment of compound by CellTiter 96 aqueous assay. It counts as toxicity, cell-based. Put shortly:
as §1

The target of data set [7] is T1, Gastrin-releasing peptide receptor (Homo sapiens, UniProt P30550). Description: Displacement of 125 I- [Tyr4] from bombesin receptor 2 in human PC-3 cells assessed as inhibition by radioligand displacement assay. The data set is classed as cell-based. Put shortly:
(§2)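 Competition binding on membrane preparations from PC-3 or MDA-MB-231 cells against ¹²⁵I-[Tyr⁴]-bombesin, with conjugates at 10 μM–10 pM. IC50 was taken as the concentration giving 50 % inhibition of tracer binding.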

Data set [8] has as its target T1, Gastrin-releasing peptide receptor. Description: Displacement of 125 I- [Tyr4] from bombesin receptor 2 in human MDA-MB-231 cells assessed as inhibition by radioligand displacement assay. It counts as cell-based. Put shortly:
as §2
For orientation: In a radioligand displacement assay an active substance lowers the binding of a labelled ligand.

Data set [9] in a line: Metabolic stability in human plasma assessed as half life at 5 uM measured upto 24 hrs by LC-HRMS analysis. The data set is classed as ADME, cell-free. Put shortly:
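Conjugates at 5 μM were incubated in human or mouse plasma at 37 °C, in duplicate. Samples were taken at t0, 0.25, 0.5, 1, 2, 4 and 24 h and quenched with 1 % formic acid in MeCN (2× volume). After centrifugation (14000 rpm, 4 °C), supernatants were diluted 1:1 with water and analysed by LC-HRMS.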

The nature of data set [10]: Toxicity in mouse xenografted with human PC-3 cells assessed as body weight loss at 1 mg/kg, ip administered relative to control. It counts as organism-based. Conditions: in vivo, 2 mg/kg, in the assay text read “2 mg/kg” for “1 mg/kg”. Put shortly:
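Toxicity in mice bearing subcutaneous PC-3 tumours after a single i.p. dose 9 days post-inoculation. Free drug at 1 mg/kg, conjugates at 2 mg/kg MMAE-content, in 5 % DMSO in water; solvent controls; eight per group. Body weight followed periodically. Endpoint at 20 % weight loss; behaviour (activity, coat, stool, paleness) also scored.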
Background: In xenograft studies the graft and the host belong to different species.

The test system of data set [11] is PC-3. Description: Antitumor activity against human PC-3 cells xenografted in mouse assessed as reduction in tumour volume relative to control. Also on record: scale not given: the % may be the effect or the level left. It counts as functional. A digest of the protocol:
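Acute study in mice bearing subcutaneous PC-3 tumours. Single i.p. dose (0.1 mL) 9 days after inoculation, at a mean tumour volume of 62 mm³. Eight per group, randomized. Conjugates at 2 mg/kg MMAE-content, free MMAE at 1 mg/kg, in 5 % DMSO in water; solvent controls. Calliper volume V = ab²×π/6. Sacrifice at 20 % weight loss or 2000 mm³.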

Data set [12] deals with PC-3. Description: Antitumor activity against human PC-3 cells xenografted in mouse assessed as inhibition in tumour growth at 0.5 mg/kg, ip administered upto 23 days. The data set is classed as functional, organism-based. Conditions: time <= 23.0 day. Put shortly:
(§3)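 Chronic study in mice bearing subcutaneous PC-3 tumours. Dosing began 8 days after cell inoculation, at a mean tumour volume of 93 mm³. Seven per group, randomized. Four i.p. doses (0.1 mL) on days 8, 11, 16 and 23 of 0.5 mg/kg MMAE-content, in 5 % DMSO in water for injection; controls got solvent. Tumour volume by calliper, V = ab²×π/6.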

Data set [13] has as its system PC-3. Description: Antitumor activity against human PC-3 cells xenografted in mouse assessed as reduction in tumour weight at 0.5 mg/kg, ip administered upto 23 days relative to control. It counts as functional. Set-up: scale not given: the % may be the effect or the level left. The following applies: time <= 23 day.
Data set [14] concerns PC-3. Description: Antitumor activity against human PC-3 cells xenografted in mouse assessed as reduction in tumour size at 0.5 mg/kg, ip administered upto 23 days relative to control. The following applies: time <= 23 day. Also on record: scale not given: the % may be the effect or the level left. The data set is classed as functional. Put shortly:
as §3

Data set [15] is described as follows: Biodistribution in mouse xenografted with human PC-3 cells assessed as tumour environment incubated for 24 hrs by LC-HRMS. The data set is classed as ADME, organism-based, Neoplasm. Conditions: in vivo. Put shortly: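 Mice bearing PC-3 xenografts received a single 2 mg/kg i.p. dose. Blood, tumour, liver, kidneys, heart, lungs and pancreas were collected at 1, 6 and 24 h and pooled per group. Tissues were homogenised in water (1:2 w/v) and centrifuged. Released MMAE was measured by LC-HRMS and expressed as %ID/g (n = 3).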

Data set [16] concerns PC-3. Description: Antitumor activity against human PC-3 cells xenografted with mouse assessed as median survival days at 2 mg/kg, ip (reference value: 33 days).

Activity calls are given as the source filed them. The calls are words filed in the database; no cut-off is given here. Numbered stars: 1 amine (or outer) side, 2 acyl side, 3 side chain; on linkers, the order of the positions; unused ones are H or OH. Bridge positions count the residues as written; N and C are the ends. Square brackets hold non-standard residues; d marks the D form. Peptide text beside a SMILES is read from it. I, II: the chains in the order shown. * marks the point of attachment. Hexanoyl(6-succinimido-3yl) = O=C1CC([*:1])C(=O)N1CCCCCC(=O)[*:2]; Trp(3a,7a-dihydro) = N[C@@H](CC1=CNC2C=CC=CC12)C(=O)O; Dolaproine = CO[C@@H]([C@@H]1CCCN1)[C@@H](C)C(=O)O; Dil = CC[C@H](C)[C@H](NC)[C@@H](CC(=O)O)OC; PABC = O=C(OCc1ccc(N[*:1])cc1)[*:2]; X3 = C[C@@H](N*)[C@@H](O)c1ccccc1; Cit = NC(=O)NCCC[C@H](N)C(=O)O; PEG4 = NCCOCCOCCOCCOCCC(=O)O; NMeV = CN[C@H](C(=O)O)C(C)C; Nle = CCCC[C@H](N)C(=O)O

T1 sequence (P30550 whole entry): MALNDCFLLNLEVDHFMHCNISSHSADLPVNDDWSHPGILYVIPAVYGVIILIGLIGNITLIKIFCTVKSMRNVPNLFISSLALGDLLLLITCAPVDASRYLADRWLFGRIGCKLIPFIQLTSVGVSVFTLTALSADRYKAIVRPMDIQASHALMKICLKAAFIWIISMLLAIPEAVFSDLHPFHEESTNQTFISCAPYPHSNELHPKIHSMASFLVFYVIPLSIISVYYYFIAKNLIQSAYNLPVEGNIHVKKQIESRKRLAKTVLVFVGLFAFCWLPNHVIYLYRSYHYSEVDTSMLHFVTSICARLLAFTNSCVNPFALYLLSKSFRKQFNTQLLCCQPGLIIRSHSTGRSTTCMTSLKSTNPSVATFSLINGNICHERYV

As to `CCCC[C@H](NC(=O)[C@H](CC(C)C)NC(=O)[C@H](Cc1c[nH]cn1)NC(=O)CNC(=O)[C@@H](NC(=O)[C@H](C)NC(=O)[C@H](CC1=CNC2C=CC=CC12)NC(=O)[C@H](CCC(N)=O)NC(=O)[C@H](CC(N)=O)NC(=O)CCOCCOCCOCCOCCNC(=O)[C@H](CSC1CC(=O)N(CCCCCC(=O)N[C@@H](CCC(=O)O)C(=O)NCC(=O)N[C@@H](CCCNC(N)=O)C(=O)Nc2ccc(COC(=O)N(C)[C@H](C(=O)N[C@H](C(=O)N(C)[C@@H]([C@@H](C)CC)[C@@H](CC(=O)N3CCC[C@H]3[C@H](OC)[C@@H](C)C(=O)N[C@H](C)[C@@H](O)c3ccccc3)OC)C(C)C)C(C)C)cc2)C1=O)NC(C)=O)C(C)C)C(N)=O` (some centres undefined) (I: Ac-C[PEG4]NQ[Trp(3a,7a-dihydro)]AVGHL[Nle]-NH2 / II: EG[Cit][PABC][NMeV]V[Dil][Dolaproine]-X3; linker I:1-II:N via Hexanoyl(6-succinimido-3yl)), the IC50 at 72 h was 0.83 µM in [1] and 1.26 µM in data set [2]. Also, the IC50 at 144 h in data set [3] came out at 0.248 µM; in data set [4], 0.2 µM; in data set [5], 0.27 µM; in data set [6], 0.217 µM. For the same compound, the half-inhibitory concentration (IC50) in data set [7] is 0.0832 µM; in data set [8], 0.0793 µM.

Take `CC[C@H](C)[C@@H]([C@@H](CC(=O)N1CCC[C@H]1[C@H](OC)[C@@H](C)C(=O)N[C@H](C)[C@@H](O)c1ccccc1)OC)N(C)C(=O)[C@@H](NC(=O)[C@H](C(C)C)N(C)C(=O)OCc1ccc(NC(=O)[C@H](CCCNC(N)=O)NC(=O)[C@@H](NC(=O)[C@H](CCC(=O)O)NC(=O)CCCCCN2C(=O)CC(SC[C@H](NC(C)=O)C(=O)NCCOCCOCCOCCOCCC(=O)N[C@H](Cc3ccccc3)C(=O)N[C@@H](CCC(N)=O)C(=O)N[C@@H](CC3=CNC4C=CC=CC34)C(=O)N[C@@H](C)C(=O)N[C@H](C(=O)NCC(=O)N[C@@H](Cc3c[nH]cn3)C(=O)N[C@@H](CC(C)C)[C@@H](O)CC(=O)N[C@@H](CC(C)C)C(N)=O)C(C)C)C2=O)C(C)C)cc1)C(C)C` (some centres undefined): the figures for the IC50 at 72 h in data set [1] and in data set [2] were 0.0296 µM and 0.526 µM, respectively. For the same compound, the half-inhibitory concentration (IC50) at 144 h in data set [3] came out at 0.0048 µM; in data set [4], 0.0035 µM; in [5], 0.0423 µM; in [6] it was 0.0433 µM. Moreover, the half-maximal inhibitory concentration (IC50) in [7] was found to be 0.0594 µM; in data set [8], 0.0695 µM. The half-life at 5 µM in data set [9] worked out at 4.6 h. The Activity is below 20% in data set [10], 65.2% in [11], 41.6% in data set [13] and 59.8% in data set [14]. Besides, the result in [12] was Active. Further, the Drug uptake result in data set [15] is recorded as “Active”. Also, the Survival in data set [16] is 49 days.

For orientation: IC50 means the concentration that gives 50% inhibition. A word on the half-life: it is how long it takes for the measured level to halve.

The values above are taken from ChEMBL document CHEMBL6071141, “In vitro and in vivo evaluation of Bombesin-MMAE conjugates for targeted tumour therapy” (Eur J Med Chem, 2024).
